target: Sodium-dependent dopamine transporter (Rattus norvegicus, UniProt P23977); experiment: Binding affinity for dopamine transporters in rat brain tissue.
Procedure, shortened: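 Crude membrane fraction from rat corpus striatum homogenate. Nonspecific binding defined with 30 μM methylphenidate. Each agent tested at six concentrations in duplicate. Concentration-inhibition curves computer-fit for IC50 ± SEM, converted to Ki = IC50/(1 + [L/Kd]).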

Chain of Sodium-dependent dopamine transporter (P23977 whole entry): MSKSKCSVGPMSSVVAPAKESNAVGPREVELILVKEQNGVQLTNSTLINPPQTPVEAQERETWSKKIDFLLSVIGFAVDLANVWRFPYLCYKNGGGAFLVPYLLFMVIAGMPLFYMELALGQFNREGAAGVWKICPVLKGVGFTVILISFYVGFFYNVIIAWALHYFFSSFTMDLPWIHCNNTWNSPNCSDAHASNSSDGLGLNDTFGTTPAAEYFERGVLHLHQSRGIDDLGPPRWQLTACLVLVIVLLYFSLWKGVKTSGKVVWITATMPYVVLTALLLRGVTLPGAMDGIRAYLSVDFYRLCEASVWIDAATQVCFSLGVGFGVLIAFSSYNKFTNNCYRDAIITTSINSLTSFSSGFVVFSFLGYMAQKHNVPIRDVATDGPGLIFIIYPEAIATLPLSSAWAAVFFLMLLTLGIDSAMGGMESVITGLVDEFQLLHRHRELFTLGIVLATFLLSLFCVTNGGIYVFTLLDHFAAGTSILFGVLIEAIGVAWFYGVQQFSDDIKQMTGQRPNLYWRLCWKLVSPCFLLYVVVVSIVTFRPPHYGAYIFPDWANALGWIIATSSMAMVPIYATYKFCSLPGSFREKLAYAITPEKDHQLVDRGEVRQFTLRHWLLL

Row | SMILES | Ki [µM]
1 | COC(=O)[C@H]1C(c2cc[c]([Sn]([CH3])([CH3])[CH3])cc2)C[C@H]2CCC1N2CCCF (stereo partly drawn) [(2S,5R)-8-(3-Fluoro-propyl)-3-(4-trimethylstannanyl-phenyl)-8-aza-bicyclo[3.2.1]octane-2-carboxylic acid methyl ester] | > 10
2 | COC(=O)[C@H]1C(c2cc[c]([Sn]([CH3])([CH3])[CH3])cc2)C[C@H]2CCC1N2CCF (stereo partly drawn) [(2S,5R)-8-(2-Fluoro-ethyl)-3-(4-trimethylstannanyl-phenyl)-8-aza-bicyclo[3.2.1]octane-2-carboxylic acid methyl ester] | > 10
3 | CC(C)OC(=O)[C@H]1C(c2cc[c]([Sn]([CH3])([CH3])[CH3])cc2)C[C@H]2CCC1N2CCCF (stereo partly drawn) [(2S,5R)-8-(3-Fluoro-propyl)-3-(4-trimethylstannanyl-phenyl)-8-aza-bicyclo[3.2.1]octane-2-carboxylic acid isopropyl ester] | > 10
4 | CC(C)OC(=O)[C@H]1C(c2cc[c]([Sn]([CH3])([CH3])[CH3])cc2)C[C@H]2CCC1N2CCF (stereo partly drawn) [(2S,5R)-8-(2-Fluoro-ethyl)-3-(4-trimethylstannanyl-phenyl)-8-aza-bicyclo[3.2.1]octane-2-carboxylic acid isopropyl ester] | 1.15

Source: BindingDB's records for doi:10.1021/jm00037a004 (Research Biochemicals International, 1994)
